# Results as given in ChEMBL document CHEMBL1121392, “Synthesis and antiarrhythmic properties of some 5-benzamido-2-methyl-trans-decahydroisoquinolines” (J Med Chem, 1980).
# Experiments:
# [1] = Compound was evaluated for acute toxicity (24 h) in female roswell park white mice given intraperitoneally; type: organism-based; conditions: mouse, in vivo, ip
# In short: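 Female Roswell Park (ICR) mice, about 15–25 g, dosed intraperitoneally in groups of at least ten. At least three dose levels were spaced logarithmically at intervals of 0.1 or less. Deaths were scored at 24 h.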
# Mus musculus = species: Mus musculus; experiment: Antiarrhythmic potency in female roswell park white mice using chloroform-induced ventricular fibrillation assay; type: functional; conditions: Heart
# [2] = Ratio of lethal dose to that of effective dose in mice; type: ADME, organism-based; conditions: mouse, in vivo
SMILES,LD50 at 24 h [1],ED50 (Mus musculus),therapeutic index (LD50/ED50) [2]
CN1CCC2C(CCCC2NC(=O)c2ccc(Cl)cc2)C1 (stereo not given),929 µmol/kg,49 µmol/kg,19
CN1CCC2C(CCCC2NC(=O)c2ccc([N+](=O)[O-])cc2)C1 (stereo not given),1100 µmol/kg,95 µmol/kg,11.7
COc1cc(C(=O)NC2CCCC3CN(C)CCC32)cc(OC)c1OC (stereo not given),610 µmol/kg,25 µmol/kg,24
CN1CCC2C(CCCC2NC(=O)c2cccc(Cl)c2)C1 (stereo not given),613 µmol/kg,73 µmol/kg,8.36
Cc1ccc(C(=O)NC2CCCC3CN(C)CCC32)cc1 (stereo not given),803 µmol/kg,110 µmol/kg,7.3
CN1CCC2C(CCCC2NC(=O)c2ccccc2)C1 (stereo not given),866 µmol/kg,101 µmol/kg,8.58
CN1CCC2C(CCCC2NC(=O)c2ccc(F)cc2)C1 (stereo not given),992 µmol/kg,110 µmol/kg,9
C=C[C@H]1CN2CC[C@H]1C[C@@H]2[C@@H](O)c1ccnc2ccc(OC)cc12 [QUINIDINE],524 µmol/kg,122 µmol/kg,–
COc1ccc(C(=O)NC2CCCC3CN(C)CCC32)cc1 (stereo not given),1140 µmol/kg,109 µmol/kg,10.4
CN1CCC2C(CCCC2NC(=O)c2ccc(Cl)cc2Cl)C1 (stereo not given),624 µmol/kg,88 µmol/kg,7.1
CN1CCC2C(CCCC2NC(=O)c2ccc(Cl)c(Cl)c2)C1 (stereo not given),630 µmol/kg,32 µmol/kg,19.6
CN1CCC2C(CCCC2NC(=O)c2ccc(C(F)(F)F)cc2)C1 (stereo not given),661 µmol/kg,48 µmol/kg,13.6
